# Source: PMC9309012 (Journal of medicinal chemistry, 2021)
# Entries after “also recorded” stand apart in the source; their conditions may differ.
# How the values were obtained:
# [1] = test system: T. vaginalis strains (four MzS, four MzR); assay: Drug susceptibility of Mz-sensitive and Mz-resistant T. vaginalis lines; type: cell-based, Trichomonas vaginalis; details: for activity against Mz-resistant T. vaginalis lines: four Mz-resistant clinical isolates
# How it was run: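 Trophozoites were cultured at 37 °C in TYM Diamond's medium with 180 μM ferrous ammonium sulphate. Compound stocks were diluted in PBS to 75 μM, then serially diluted 1:3. Plates held 5 × 10^3 trophozoites/well and were incubated 24 h at 37 °C anaerobically. ATP luminescence (BacTiter-Glo) read growth and viability, and curves gave EC50. Replicates: n≥3, mean + SEM. MzS versus MzR groups were compared by unpaired t-test.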
# T. vaginalis F1623 [2] = details: previously discovered; cited from earlier work
# TrxR in T. vaginalis = details: read-out: IC50, TrxR inhibition; cited from earlier work
# HeLa cells = assay: Cytotoxicity assay in human HeLa cells; type: cell-based; details: for human cytotoxicity: HeLa cells, 48 h, described in words (Fig. 2-4)
# [3] = test system: sensitive T. vaginalis strain; assay: Synergy of gold; type: cell-based, Trichomonas vaginalis; details: 24 h
# T. foetus = assay: In vitro activity against T. foetus; type: cell-based; details: compared with T. vaginalis F1623
# T. vaginalis F1623 [4] = assay: T. vaginalis 24 h growth and survival assay; type: cell-based, Trichomonas vaginalis; details: for trichomonacidal activity: T. vaginalis F1623, 24 h, described in words (Fig. 2-4); for reduced trichomonacidal activity compared to the chloride counterparts: bromide and iodide vs chloride complexes (4, 10)
# T. foetus D1 = assay: Murine vaginal trichomonad infection model; type: in vivo, BALB/cJ mice; details: 4 days after infection, Wright-Giemsa stain
# [5] = intravaginal administration compared to a single oral dose; cited from earlier work
# [6] = tributyl vs triethyl phosphine compound
Compound,human cytotoxicity (HeLa cells),trichomonacidal activity (T. vaginalis F1623 [4]),further results
"CC(=O)OC[C@H]1O[C@@H]([S-])[C@H](OC(C)=O)[C@@H](OC(C)=O)[C@@H]1OC(C)=O.CCP(CC)CC.[Au+] [AF, reference compound]",slightly more toxic against human cells than the parasite,–,activity against Mz-resistant T. vaginalis lines [1]: sensitive; activity against T. vaginalis / trichomonads (T. vaginalis F1623 [2]): low μM range; IC50 (TrxR in T. vaginalis): ~0.1 µM; interference or synergy with the activity of Mz [3]: neither compound 4 nor AF interfered or synergized; activity against T. foetus in vitro (T. foetus): as active against T. foetus in vitro as they were against T. vaginalis
"OCC1OC([S-])C(O)C(O)C1O.[Au+] (stereo not drawn) [ATG, 3,4,5-trihydroxy-6-(hydroxymethyl)oxane-2-thiolate gold (I), reference compound]",–,barely showed activity,–
"O.O=C([O-])CC([S-])C(=O)[O-].[Au+].[Na+].[Na+] (stereo not drawn) [ATM, (1,2-Dicarboxyethylthio) disodium salt hydrate gold(I), reference compound]",–,barely showed activity,–
"CC[P+](CC)(CC)[Au-][S]C(CC(=O)O)C(=O)O (stereo not drawn) [Compound 2, S-Triethylphosphine gold(I) thiomalic acid]",toxic in human cells,improved trichomonacidal activity similar to AF,–
"CC[P](CC)(CC)[Au][c]1n(-c2c(C)cc(C)cc2C)cc[n+]1-c1c(C)cc(C)cc1C.[Cl-] [Compound 3, [Triethylphosphine-(bis(2,4,6-trimethylphenyl)imidazol-2-ylidene)]gold(I) chloride]",strongly increased human cytotoxicity,did not enhance trichomonacidal activity,–
"CCP(CC)CC.[Au+].[Cl-] [Compound 4, (Tri-n-ethylphosphine)gold(I) chloride]",markedly reduced human cytotoxicity; also recorded: decreased human cytotoxicity,slightly increased activity against T. vaginalis; also recorded: low μM range,activity against Mz-resistant T. vaginalis lines [1]: sensitive; histological analysis of vaginal tract (T. foetus D1): disappearance of T. foetus trophozoites from the vaginal lumen; interference or synergy with the activity of Mz [3]: neither compound 4 nor AF interfered or synergized; activity against T. foetus in vitro (T. foetus): as active against T. foetus in vitro as they were against T. vaginalis
"C[P+](C)(C)[Au-][Cl] [Compound 10, (Tri-n-methylphosphine)gold(I) chloride]",decreased human cytotoxicity,low μM range,activity against Mz-resistant T. vaginalis lines [1]: sensitive; activity against T. foetus in vitro (T. foetus): as active against T. foetus in vitro as they were against T. vaginalis
"C[P+](C)(C)[Au-][P+](C)(C)C.[Cl-] [Compound 13, Bis(trimethylphosphine)gold(I) chloride]",as or moderately more active,as or moderately more active,–
"CCC[P+](CCC)(CCC)[Au-][P+](CCC)(CCC)CCC.[Cl-] [Compound 15, Bis(tri-n-propylphosphine)gold(I) chloride]",as or moderately more active,as or moderately more active,–
"CC(C)[P+]([Au-][P+](C(C)C)(C(C)C)C(C)C)(C(C)C)C(C)C.[Cl-] [Compound 16, Bis(triisopropylphosphine)gold(I) chloride]",as or moderately more active,as or moderately more active,–
"CC(C)(C)[PH+](C(C)(C)C)C(C)(C)C.[Cl][Au] [Compound 17, (Tri-tert-butylphosphine)gold(I) chloride]",inactive,inactive,–
"Cc1ncc([N+](=O)[O-])n1CCO [Mz, metronidazole, reference compound]",–,–,loss in Mz susceptibility ([1]; four Mz-resistant lines compared to four susceptible lines): 20- to 100 fold; decrease in systemic exposure [5]: 96–98%
(1-Thio-β-D-glucopyranosato) (triethylphosphine) gold(I) [Compound 1],toxic in human cells,improved trichomonacidal activity similar to AF,–
"(2,3,4,6-Tetra-O-acetyl-1-thio-β-D-galacotopyranosato)(butylphosphine) gold(I) [Compound 5]",–,–,lower activity against human cells than triethyl partner (HeLa cells; [6]): ~ 10 fold; lower activity against T. vaginalis than triethyl partner (T. vaginalis F1623 [4]; [6]): ~ 10 fold
(Tri-n-butylphosphine)gold(I) chloride [Compound 9],abolished all activity; also recorded: inactive,abolished all activity; also recorded: inactive,–
(Tri-n-propylphosphine)gold(I) chloride [Compound 11],decreased human cytotoxicity,low μM range,–
(Triethylphosphine)gold(I) bromide [Compound 24],–,–,reduced trichomonacidal activity compared to the chloride counterparts (T. vaginalis F1623 [4]): 5- to 10 fold
(Triethylphosphine)gold(I) iodide [Compound 26],–,–,reduced trichomonacidal activity compared to the chloride counterparts (T. vaginalis F1623 [4]): 5- to 10 fold
(Triisopropylphosphine)gold(I) chloride [Compound 12],decreased human cytotoxicity,low μM range,–
(Trimethylphosphine)gold(I) bromide [Compound 23],–,–,reduced trichomonacidal activity compared to the chloride counterparts (T. vaginalis F1623 [4]): 5- to 10 fold
(Trimethylphosphine)gold(I) iodide [Compound 25],–,–,reduced trichomonacidal activity compared to the chloride counterparts (T. vaginalis F1623 [4]): 5- to 10 fold
Bis(triethylphosphine)gold(I) chloride [Compound 14],as or moderately more active,as or moderately more active,–
